We go through nine compounds from ChEMBL document CHEMBL1145630, “Antidiabetic activity of N-(6-substituted-1,3-benzothiazol-2-yl)benzenesulfonamides” (2008).

The term inhibition denotes the percentage by which the read-out fell short of the control. A higher inhibition goes with strong suppression.

In experiment [1] the test system is Rattus norvegicus. The experiment can be described thus: Antidiabetic effect in streptozo-nicotinamide rat model of diabetes assessed as change in blood glucose level at 100 mg/kg, po after 7 hrs relative to control. In kind it is functional. The method, boiled down:
(§1)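 Type 2 diabetes was induced in overnight-fasted rats with i.p. streptozotocin 65 mg/kg, given 15 min after i.p. nicotinamide 110 mg/kg. Rats with glucose above 250 mg/dL at 72 h were used, n = 5 per group. Compounds were suspended in 1% Tween 80 and given orally. Controls received vehicle; glibenclamide 5 mg/kg was the reference. Caudal-vein glucose was read by glucose-oxidase glucometer at 0, 1, 3, 5 and 7 h.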

In experiment [2] the target is 11-beta-hydroxysteroid dehydrogenase 1 (Homo sapiens) (UniProt P28845). The experiment can be described thus: Inhibition of human 11beta-HSD1 expressed in HEK293 cells at 10 uM by scintillation proximity assay. The class given is cell-based. A digest of the protocol: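 Cell-based scintillation proximity assay in HEK293 cells stably transfected with full-length human hsd11b1, grown in DMEM. Compounds were added at 1% final DMSO with 20 nM tritiated cortisone (final), 2 h at 37 °C. Medium was mixed with anti-mouse YSi SPA beads and anti-cortisol antibody in Tris-HCl pH 7.0 buffer, 2 h at room temperature. Inhibition was calculated against an uninhibited control.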

For experiment [3], the system named is Rattus norvegicus. The experiment can be described thus: Antidiabetic effect in streptozo-nicotinamide rat model of diabetes assessed as change in blood glucose level at 100 mg/kg, po after 5 hrs relative to control. In kind it is functional. The method, boiled down:
as §1

Experiment [4] concerns Rattus norvegicus. Description: Antidiabetic effect in streptozo-nicotinamide rat model of diabetes assessed as change in blood glucose level at 100 mg/kg, po after 3 hrs relative to control. In kind it is functional. The method, boiled down:
as §1

The subject of experiment [5] is Rattus norvegicus. The experiment can be described thus: Antidiabetic effect in streptozo-nicotinamide rat model of diabetes assessed as change in blood glucose level at 100 mg/kg, po after 1 hr relative to control. The class given is functional. A digest of the protocol:
as §1

Sequence of 11-beta-hydroxysteroid dehydrogenase 1 (Homo sapiens) (P28845 whole entry, looked up): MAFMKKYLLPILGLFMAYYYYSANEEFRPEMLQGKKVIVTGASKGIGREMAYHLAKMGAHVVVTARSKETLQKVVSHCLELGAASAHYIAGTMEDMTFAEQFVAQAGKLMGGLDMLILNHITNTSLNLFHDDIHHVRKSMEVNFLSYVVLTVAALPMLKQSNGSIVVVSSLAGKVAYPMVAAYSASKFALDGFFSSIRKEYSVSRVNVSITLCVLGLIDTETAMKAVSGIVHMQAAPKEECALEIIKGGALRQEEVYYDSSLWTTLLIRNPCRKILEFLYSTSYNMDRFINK

With `COc1ccc2nc(NS(=O)(=O)c3ccccc3)sc2c1`, the Activity in the experiment on Rattus norvegicus [1] was found to be 53.2%; in the experiment on Rattus norvegicus [3], 31.5%; with Rattus norvegicus [4] it was 62.9%; in the experiment on Rattus norvegicus [5] it was 78.1%. The compound further registered an inhibition in experiment [2] of 37.6%.
The matching figures for `COc1ccc2nc(NS(=O)(=O)c3ccc([N+](=O)[O-])cc3)sc2c1`: 27.8%, 18.1%, 42.5%, 69.7% and 53.3%.
The matching figures for `CC(=O)Nc1ccc(S(=O)(=O)Nc2nc3ccc([N+](=O)[O-])cc3s2)cc1`: 30%, 4%, 11.8%, 37.2% and 7.69%.
The matching figures for `COc1ccc(S(=O)(=O)Nc2nc3ccc([N+](=O)[O-])cc3s2)cc1`: 29%, 19.1%, 49%, 77.1% and 25.6%.
As to `CCOc1ccc2nc(NS(=O)(=O)c3ccc(C)cc3)sc2c1`, the inhibition in experiment [2] was determined as 16.4%.
Take `Cc1ccc2nc(NS(=O)(=O)c3ccc([N+](=O)[O-])cc3)sc2c1`: the inhibition in experiment [2] worked out at 11.1%.
`CCOc1ccc2nc(NS(=O)(=O)c3ccc([N+](=O)[O-])cc3)sc2c1` had an inhibition in experiment [2] of 15.5%.
For the compound `Cc1ccc2nc(NS(=O)(=O)c3ccc(Cl)cc3)sc2c1`, the Activity in the experiment on Rattus norvegicus [1] was found to be 21.4%; in the experiment on Rattus norvegicus [3], 12.2%; in the experiment with Rattus norvegicus [4], 36.1%; in the experiment on Rattus norvegicus [5] it was 34%. In addition, the inhibition in experiment [2] worked out at 27.2%.
As to `COc1ccc(Cl)cc1C(=O)NCCc1ccc(S(=O)(=O)NC(=O)NC2CCCCC2)cc1` [GLYBURIDE], the Activity was 55.4% in the experiment on Rattus norvegicus [1], 51.5% with Rattus norvegicus [3], 32.6% with Rattus norvegicus [4] and 78% in the experiment on Rattus norvegicus [5].
